Calls of active or inactive are those of the source. The rule behind the calls is not given here. Non-standard residues stand in square brackets, D forms with d. Residues, ends and D or L forms follow the SMILES beside them. *: point of attachment. Asu = N[C@@H](CCCCCC(=O)O)C(=O)O; NH(2-NH2-phenyl) = Nc1ccccc1N*
Assays:
Histone deacetylase 1 = Histone deacetylase 1 (Homo sapiens, UniProt Q13547); assay: Inhibition of human recombinant HDAC1
How it was run: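 Enzyme source: recombinant human HDAC1. IC50 reported as mean of two experiments with standard error.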

Histone deacetylase 3 = Histone deacetylase 3 (Homo sapiens, UniProt O15379); assay: Inhibition of human recombinant HDAC3
How it was run: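 Recombinant human HDAC1 or HDAC3 enzyme inhibition assay. IC50 values are means of two experiments, with standard error reported.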

[1] = target: Histone deacetylase (Homo sapiens) (UniProt Q13547+O15379+Q9UBN7+Q92769+Q9UQL6+Q8WUI4+Q9BY41+Q96DB2+P56524+Q9UKV0+Q969S8); assay: Inhibition of HDAC in human GM15850 cells assessed as effect on histone H3 acetylation at 20 uM after 48 hrs by Western blot analysis; format: cell-based
How it was run: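 Human lymphoblastoid line GM15850 exposed to compound at 20 µM for 48 h; endogenous histone H3 acetylation judged by western blot.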

Homo sapiens = species on record: Homo sapiens; assay: Selectivity ratio of IC50 for human recombinant HDAC1 to IC50 for human recombinant HDAC3
[2] = Inhibition of Eimeria tenella HDAC1 assessed as [3H]acetate release by scintillation counting

Chain of Histone deacetylase 1 (Q13547 whole entry): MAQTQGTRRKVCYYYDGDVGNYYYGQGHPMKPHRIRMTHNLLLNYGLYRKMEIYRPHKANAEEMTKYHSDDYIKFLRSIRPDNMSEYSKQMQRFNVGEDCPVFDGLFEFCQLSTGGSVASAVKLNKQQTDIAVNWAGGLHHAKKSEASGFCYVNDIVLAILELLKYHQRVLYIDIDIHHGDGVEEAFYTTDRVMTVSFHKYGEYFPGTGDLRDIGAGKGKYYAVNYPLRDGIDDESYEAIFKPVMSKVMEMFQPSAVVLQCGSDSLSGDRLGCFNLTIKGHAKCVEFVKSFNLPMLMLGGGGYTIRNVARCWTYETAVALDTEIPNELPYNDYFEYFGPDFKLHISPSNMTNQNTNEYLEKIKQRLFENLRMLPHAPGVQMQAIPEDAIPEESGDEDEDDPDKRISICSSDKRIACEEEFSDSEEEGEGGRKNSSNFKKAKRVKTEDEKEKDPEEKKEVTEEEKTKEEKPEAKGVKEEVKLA
Chain of Histone deacetylase 3 (O15379 whole entry): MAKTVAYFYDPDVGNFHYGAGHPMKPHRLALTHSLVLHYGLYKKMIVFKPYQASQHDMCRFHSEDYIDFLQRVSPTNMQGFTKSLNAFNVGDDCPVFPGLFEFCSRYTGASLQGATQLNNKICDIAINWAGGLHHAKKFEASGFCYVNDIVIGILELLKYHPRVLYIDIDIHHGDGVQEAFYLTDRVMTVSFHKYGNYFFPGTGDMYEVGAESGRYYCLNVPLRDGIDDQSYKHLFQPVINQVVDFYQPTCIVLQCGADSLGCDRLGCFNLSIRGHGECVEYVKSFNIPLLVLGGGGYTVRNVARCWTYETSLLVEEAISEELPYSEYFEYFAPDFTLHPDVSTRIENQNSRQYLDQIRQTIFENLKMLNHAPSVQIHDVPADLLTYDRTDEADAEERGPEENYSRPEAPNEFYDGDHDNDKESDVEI

Compound | IC50 (Histone deacetylase 1) [µM] | IC50 (Histone deacetylase 3) [µM] | Activity [1] | Ratio IC50 (Homo sapiens) | IC50 [2] [µM]
Nc1ccccc1NC(=O)CCCCC[C@@H]1NC(=O)[C@H]2CCCN2C(=O)[C@H](Cc2ccccc2)NC(=O)[C@H](Cc2ccccc2)NC1=O | 20.5 | 5.6 | – | – | –
N=C(N)NCCC[C@@H]1NC(=O)CNC(=O)[C@H](CCCCCC(=O)Nc2ccccc2N)NC(=O)CNC1=O (cyclo([Asu](NH(2-NH2-phenyl))GRG)) | – | – | Active | – | –
Nc1ccccc1NC(=O)CCCCC[C@H](NC(=O)[C@H]1CCCN1C(=O)[C@@H](N)Cc1ccccc1)C(=O)N[C@@H](Cc1ccccc1)C(=O)O | 84.2 | 27.2 | – | – | –
CCC(=O)CCCCC[C@@H]1NC(=O)[C@H]2CCCCN2C(=O)[C@H]([C@@H](C)CC)NC(=O)[C@H](Cc2cn(OC)c3ccccc23)NC1=O [APICIDIN] | – | – | – | – | 0.004

Further lines, with some results ahead:

IC50 (Histone deacetylase 1) [µM] | IC50 (Histone deacetylase 3) [µM] | Activity [1] | Ratio IC50 (Homo sapiens) | Compound | IC50 [2] [µM]
83.9 | 4.3 | Active | 19 | Cc1ccc(C(=O)NCC(=O)NCCC(=O)Nc2ccccc2N)cc1 | –
9.2 | 2.2 | – | – | Cc1ccc(C(=O)N[C@@H](CCCN=C(N)N)C(=O)NCCC(=O)Nc2ccccc2N)cc1 | –
4.7 | 1.3 | Active | – | N=C(N)NCCC[C@H](N)C(=O)NCC(=O)N[C@@H](CCCCCC(=O)Nc1ccccc1N)C(=O)Nc1ccccc1N | –
7.3 | 3.4 | – | – | Nc1ccccc1NC(=O)CCCCC[C@H](NC(=O)[C@@H]1CCCN1C(=O)[C@@H](N)Cc1ccccc1)C(=O)Nc1ccccc1N | –
